High-throughput results (PubChem BioAssay)
An excerpt weighted towards active compounds, which were near 3% of everything screened.
Lipid droplet – hepatic lipid droplet formation modulation | AML12 mouse hepatocytes, oleate lipid droplets, BODIPY imaging | inhibition, % at 6.5 µM | 0.4% of 240,000 active;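 active = lipid droplet intensity inhibited by at least 50%, with more than 500 cells counted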
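Material – AML12 mouse liver cells · Also added – oleate loading, 100 µM · Compound dosing – 6.5 µM single-point dosing · Times – overnight treatment with compound plus oleate · Measured by – fluorescence imaging, 20x objective, two fields per well · Read-out – percent inhibition of filter-corrected integrated lipid droplet intensity per well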
GASC-1 inh – human JMJD2C demethylase inhibition. GST-JMJD2C(1-420) H3K9me3 demethylation, DELFIA europium. 0.069% of 330,000 active. inhibition, % at 2.35 µM;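 active = more than half of a compound's replicate wells show inhibition beyond 50%, single wells judged on their own value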;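 also: signal counts dimethyl H3K9 product captured on neutravidin plate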
NPR2 activator – GC-B (human) receptor activation | P20594 | HEK293-GC-B cells, CNP EC30, cGMP TR-FRET; 0% at EC30 CNP, 100% saturating CNP | activation, % at 10 µM | 0.11% of 370,000 active;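 active = activation at 10 µM reaching about 35% in either raw or pattern-adjusted values, limit read from the data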
GRIN3A LBD mod – NR3A (human) ligand-binding domain modulation; NR3A LBD differential scanning fluorimetry, Tm shift; 0% = protein alone, 100% = glycine-bound protein; Tm shift relative to glycine control, % at 25 µM; 2.5% of 340,000 active; AID 1259313;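 active = melting temperature shift of at least 10% of the positive control shift, at one fixed dose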
aDG glyco up – alpha-DG glycosylation activation; Pro5-aDG cells, alpha-DG glycosylation AlphaScreen (IIH6); 0% Pro5, 100% B10-LARGE cell signal; activation, % at 10 µM; 0.22% of 360,000 active; AID 624168;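 active = activation of at least 8% versus controls, or a plate z-score of at least 8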;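 also: Pro5 are CHO cells carrying HIG-tagged alpha-DG that lacks glycosylation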
NPR1 activator – GC-A (human) enzyme activation; P16066; HEK293 GC-A cells, cGMP TR-FRET, EC30 ANP; 0% at EC30 ANP, 100% saturating ANP; activation, % at 10 µM; 0.14% of 370,000 active; AID 1671463; in the data active = activation above about 40%
A number is an active result; - = inactive; . = not tested or not shown.

SMILES | Lipid droplet | GASC-1 inh | NPR2 activator | GRIN3A LBD mod | aDG glyco up | NPR1 activator
CC1CCC2(CCC(=O)N2C[C@@H](O)c2ccccc2)CC1 (stereo partly specified) | . | . | - | . | . | -
CS(=O)(=O)c1ccc(CNC(=O)C2(C(F)(F)F)C/C(=C\Cc3ccccc3)CCCO2)cc1 (stereo unspecified) | . | - | - | 16 | - | -
COc1ccc(NC(=O)Nc2cccc3c2O[C@H](CN(C)S(=O)(=O)c2cn(C)cn2)[C@@H](C)CN([C@H](C)CO)C3=O)cc1 | . | - | - | 16 | - | -
COc1ccc(NC(=O)Nc2cccc3c2O[C@H](CN(C)S(=O)(=O)c2cccs2)[C@@H](C)CN([C@H](C)CO)C3=O)cc1 | . | . | - | - | - | -
COC(=O)C1=C(C)N(Cc2cccc(C(F)(F)F)c2)C(=NCc2ccc3c(c2)OCO3)NC1CCc1ccccc1 (stereo unspecified) | . | . | - | . | . | -
O=C(NNC(=S)Nc1cccc(C(F)(F)F)c1)c1ccc(Cl)cc1Cl | - | - | - | 20 | - | -
C=CCN1C(=O)c2n[nH]c(COC)c2C1c1ccc(Br)cc1 (stereo unspecified) | . | . | - | . | . | -
COc1ccc(/C=C2/SC(=S)N(CCC(=O)O)C2=O)cc1 | . | - | - | - | - | -
Cc1cccc(NC(=O)CSc2nnc(NC(=O)C3CCC3)s2)c1 | - | - | - | 18.4 | - | -
O=S1(=O)c2c(cccc2N2CC[C@@H](O)C2)OCCCN1C1CC1 | . | . | - | . | . | -
CCN1CCN(c2ccc(S(=O)(=O)N3CCOCC3)cc2NC(=O)C2CCC(C(C)(C)C)CC2)CC1 (stereo unspecified) | . | . | - | 19 | - | -
O=C(Nc1ccc(Cl)cc1)C1=Cc2ccccc2OC1 | - | - | - | 20 | - | -
CN=C1S/C(=C/c2cn(CC(=O)OC)c3ccccc23)C(=O)N1C | - | - | - | 12 | - | -
CCOc1ccc(NC(=O)COC(=O)Cc2ccsc2)cc1 | . | - | - | 34.5 | - | -
CSc1nc2ccc(NC(=O)c3nn(C(C)C)c(=O)c4ccccc34)cc2s1 | - | - | - | - | - | -
Cc1ncc(N=Nc2ccccc2Cl)c(-c2ccccc2)n1 | . | - | - | 17 | - | -
CCOc1ccc(-n2c(COc3ccc(C)cc3)nnc2SCC(=O)Nc2ccc(F)c(F)c2)cc1 | . | . | - | . | . | -
COc1cc(C2CC(=O)c3c(ccc4ccccc34)N2)ccc1O (stereo unspecified) | - | - | - | - | - | -
Cc1ccc(C(=O)Cn2c(C)cc(C)c(C#N)c2=O)cc1 | . | - | - | 13 | - | -
N=C1/C(=C\c2ccc(-c3cc(Cl)cc(Cl)c3)o2)C(=O)N=C2SC=C(c3ccccc3)N12 | - | - | - | 24 | - | -
O=C(NNC(=O)c1ccc(NC(=O)c2ccccc2)cc1)c1ccccc1 | - | - | - | - | - | -
C/C(=N\Nc1nc(C)cc(-c2ccccc2)n1)c1ccc(O)cc1 | - | - | - | - | - | -
O=C(Nc1cccc(NC(=O)c2cccs2)c1)c1ccc2c(c1)OCO2 | - | - | - | - | - | -
N/C(Cc1ccc([N+](=O)[O-])cc1)=N\OC(=O)c1cccc(Br)c1 | - | - | - | - | - | -
COc1cc(OC)cc(C(=O)Nc2ccc(-c3nc4ccccc4o3)cc2)c1 | . | - | - | 20 | - | -
SMILES | Lipid droplet | GASC-1 inh | NPR2 activator | GRIN3A LBD mod | aDG glyco up | NPR1 activator
C=CCNC(C(=O)Nc1cccc(OC)c1)c1ccccc1 (stereo unspecified) | - | - | - | 15 | - | -
COc1cccc(C(=O)Nc2ccc(-c3nc4ccccc4o3)c(O)c2)c1 | - | - | - | 34 | - | -
O=C(CSCc1c(F)cccc1Cl)NCc1cccnc1 | - | - | - | 12 | - | -
COc1ccc(/C=C/C(=O)Nc2ccccc2C(=O)O)cc1 | - | - | - | 20 | - | -
O=C(NC1CCCC1)c1cc2nc(-c3ccco3)cc(C(F)(F)F)n2n1 | - | - | - | - | - | -
Cc1ccccc1C(=O)NC1CCCCN(Cc2cccc(Cl)c2)C1=O (stereo unspecified) | . | . | - | . | . | -
O=C(COc1ccc(/C=N/NC(=O)c2ccncc2)cc1)Nc1ccc([N+](=O)[O-])cc1 | - | - | - | - | - | -
Cc1ccc(S(=O)(=O)c2c(C)nn(C(C)(C)C)c2OC(=O)C2CCCC2)cc1 | . | - | - | 10 | - | -
Cc1ccc2nc(NC(=O)c3ccc4ncsc4c3)sc2c1 | - | - | - | 18.5 | - | -
CN[C@@H](CO)C(=O)NC[C@H]1O[C@@H](n2cc(C)c(=O)[nH]c2=O)C[C@@H]1O | . | . | - | . | - | -
O=C(O)c1ccc(NS(=O)(=O)c2ccc(N3CCCC3)c([N+](=O)[O-])c2)cc1 | - | - | - | 10 | - | -
O=C(N/N=C/c1ccc([N+](=O)[O-])o1)C(=O)Nc1ccc(C(=O)O)cc1 | - | - | - | - | - | -
CN(c1ccc(OCC(=O)N2CCN(c3ccc(F)cc3)CC2)cc1)S(=O)(=O)c1cccs1 | - | - | - | - | - | -
Cc1ccc2c(c1)cc(C(=O)N[C@@H](Cc1ccccc1)C(=O)O)n2C | - | - | - | - | - | -
COc1cc(OC)cc(C(=O)NCC2CCN(C(=O)C(=O)c3cc4ccccc4o3)CC2)c1 | . | . | - | . | . | -
COc1cccc(C(=O)Nc2ccc(-c3nnc(-c4ccco4)o3)cc2)c1 | . | - | - | 10 | - | -
CC(C)OP(=O)(OC(C)C)C(Nc1ccccc1)c1ccc2c(c1)OCO2 (stereo unspecified) | - | - | - | 11.9 | - | -
O=C(O)c1cccc2c1-c1ccc(Cl)cc1C2=O | . | . | - | 14.0 | - | -
COc1ccc(OC)c(C(=O)NC(CC(N)=O)c2ccc(NCCOc3ccccc3)c([N+](=O)[O-])c2)c1 (stereo unspecified) | . | - | - | - | - | -
COc1cccc(CNC(=O)[C@H]2CCCN2C(=O)C2CCCN2C(=O)c2ccc(OC)c(F)c2)c1 (stereo partly specified) | . | . | - | . | . | -
COc1ccc(S(=O)(=O)n2nc(-c3ccc(Cl)cc3)cc2N)cc1OC | . | - | - | 14 | - | -
O=C(Nc1ccc(S(=O)(=O)N2CCOCC2)cc1)c1ccccc1 | . | - | . | - | - | .
Fc1cc(F)c(CSc2nnc(-c3cccnc3)n2Cc2ccccc2)cc1F | . | . | - | . | . | -
O=C(Nc1ccc(Br)cc1)c1cccc(-n2cnnn2)c1 | - | - | - | 39.3 | - | -
COc1ccc2nc3sc(C(=O)NCCN4CCc5ccccc5C4)cc3cc2c1 | - | - | - | 19.0 | - | -
COc1cccc(-c2nnc3n2N=C(c2ccc(Cl)cc2)CS3)c1 | . | . | - | . | . | -
Cc1ccc(NC(=O)c2cc3c(s2)CCCC3)cc1S(=O)(=O)Nc1ccccc1Cl | - | - | - | 18 | - | -
O=C(COc1cc(Cl)c(Cl)cc1Cl)NC(=O)Nc1ccc2c(c1)OCCO2 | - | - | - | 19.1 | - | -
C/C(N)=C(/C#N)C(=O)CSc1nnc(SCc2ccc(Cl)cc2)s1 | - | - | - | - | - | -
CCCc1c(C(=O)N/N=C/c2cccs2)nnn1-c1nonc1N | - | - | - | 17.2 | - | -
